B1: tRNA (parent)
chain: GUUCCGUUGGCGUAAUGGUAACGCGUCUCCCUCCUAAGGAGAAGACUGCGGGUUCGAGUCCCGUACGGAACG

We go through 83 variants from the RNAGym collection of RNA variant scans (doi:10.1038/s41586-018-0170-7).

The data set covers variants of B1. The data set is described as follows: yeast fitness, log relative to wild type (ln ratio); higher = fitter; tRNA-Arg(CCU), competitive growth, 37 C, 1 M NaCl. The method, boiled down: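 A combinatorial tRNA-Arg(CCU) variant library was carried on a HIS3 centromeric plasmid in BY4742 lacking the chromosomal gene, from two independent transformations. Pools grew 4 generations in SC-HIS at 30 °C, then ~6.5 generations (~26.5 h) in SC-HIS 1M NaCl at 37 °C, with three outputs per input. Variants were counted by 125 bp paired-end Illumina sequencing. Fitness is ln of each genotype's generations (OD-scaled log2 output/input frequency, inverse-variance weighted across replicates) over the wild-type's.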
Turning to C27U A43C C46U C66A A70G C71U, the “yeast fitness (ln)” value was -0.101. Turning to G6U C46U C66U A69G A70G C71U, the “yeast fitness (ln)” value is -0.205. As for G6U C27U C66U A69G, the figure is -0.276; as for C27U A69G A70U, -0.206; as for C27U A69G A70G, -0.0809. As to A43C C46U C66A A69G C71U, the “yeast fitness (ln)” value was -0.26. With C27U C46U C66U A70U C71U, the “yeast fitness (ln)” value was -0.197.

As to G6U C27U C66U A70U, the “yeast fitness (ln)” value was -0.261.

G6U C27U C66U A70G: the “yeast fitness (ln)” value is -0.288. C27U C46U C66U A69G A70G C71U: the “yeast fitness (ln)” value is -0.166.

For A43C C46U A69G, the “yeast fitness (ln)” value amounted to 0.00452.

On to G6U C66A A69G C71U, for which the “yeast fitness (ln)” value was -0.0488. For the variant G6U C46U A69G, the “yeast fitness (ln)” value was -0.397. For C27U A43C C46U C66U A69G A70U the value was -0.285; for C27U A43C C46U C66U A69G A70G, -0.211. Regarding C27U C46U A70G C71U, the “yeast fitness (ln)” value is -0.256. Consider C27U A43C C46U A69G A70U, for which the “yeast fitness (ln)” value was -0.0621. In the case of C27U A43C C46U A69G A70G, the “yeast fitness (ln)” value is -0.0876.

As for G6U C66A A70U C71U, the “yeast fitness (ln)” value is -0.412. For C27U C46U C66A A70U C71U, the “yeast fitness (ln)” value is -0.13. G6U C27U A43C C71U: the “yeast fitness (ln)” value is -0.281.

As for G6U C46U C66U A69G A70G, the “yeast fitness (ln)” value is -0.275. Consider G6U C46U C66U A69G A70U, for which the “yeast fitness (ln)” value was -0.235. For the variant C27U C66A A69G A70U, the “yeast fitness (ln)” value is -0.15. C27U C66A A69G A70G: the “yeast fitness (ln)” value is -0.25. With G6U C66U C71U, the “yeast fitness (ln)” value was -0.639. G6U C27U C46U C66A A69G A70U: the “yeast fitness (ln)” value was -0.196. As for G6U C27U C46U C66A A69G A70G, the figure is -0.243; as for G6U C27U C46U C66A C71U, -0.0489; as for G6U C27U C46U C66A A69G C71U, -0.507. C27U A43C C46U C66A A69G A70G C71U: the “yeast fitness (ln)” value is -0.122.

Consider G6U C27U A70G, for which the “yeast fitness (ln)” value is -0.302.

As for G6U C27U A70U, the “yeast fitness (ln)” value is -0.208. Regarding G6U C27U C66A A69G A70U C71U, the “yeast fitness (ln)” value is -0.378. As for C27U C46U C66U A70U, the “yeast fitness (ln)” value was -0.0808.

Turning to C27U C46U C66U A70G, the “yeast fitness (ln)” value is -0.315. Consider G6U C46U C66A A70U, for which the “yeast fitness (ln)” value turned out to be 0.00243. As to G6U C46U C66A A70G, the “yeast fitness (ln)” value is -0.00887. For the variant G6U C27U C46U C71U, the “yeast fitness (ln)” value was -0.205. As for C27U A43C C66A A69G A70G, the “yeast fitness (ln)” value is -0.181. As to C27U A43C C66A A69G A70U, the “yeast fitness (ln)” value was -0.289.

On to G6U C27U A43C C46U C66U C71U, for which the “yeast fitness (ln)” value was -0.355.

With A43C A69G A70G, the “yeast fitness (ln)” value was -0.0594. Consider A43C A69G A70U, for which the “yeast fitness (ln)” value is -0.0328. Turning to G6U C46U, the “yeast fitness (ln)” value is -0.0183.

Regarding G6U C46U C66U C71U, the “yeast fitness (ln)” value is -0.183. Consider G6U C27U A43C C66A A69G A70G C71U, for which the “yeast fitness (ln)” value was -0.338. As for C27U A43C A69G C71U, the figure is -0.44. Turning to A43C C46U A70U C71U, the “yeast fitness (ln)” value is -0.131. For the variant C27U A43C C46U A69G A70G C71U, the “yeast fitness (ln)” value is -0.0917. As to G6U C46U C71U, the “yeast fitness (ln)” value is -0.413. For G6U C27U C46U A69G A70U, the “yeast fitness (ln)” value is -0.292. Turning to G6U C27U C46U A69G A70G, the “yeast fitness (ln)” value was -0.192. As for G6U C46U C66U A70U, the “yeast fitness (ln)” value was -0.297. For the variant G6U C46U C66U A70G, the “yeast fitness (ln)” value is -0.153. For G6U C27U C46U A70G the value was -0.15. As to G6U C27U C46U A70U, the “yeast fitness (ln)” value was -0.167.

In the case of G6U C66U A69G A70G, the “yeast fitness (ln)” value was -0.271.

For G6U C66U A69G A70U, the “yeast fitness (ln)” value was -0.261. As to G6U C27U C46U C66U A69G A70U C71U, the “yeast fitness (ln)” value was -0.51. G6U C27U C46U C66A A70G: the “yeast fitness (ln)” value was -0.04. Turning to G6U C27U C46U C66A A70U, the “yeast fitness (ln)” value was -0.084. G6U C27U C46U C66A A69G: the “yeast fitness (ln)” value is -0.0559.

With G6U C27U C66A A70G C71U, the “yeast fitness (ln)” value is -0.294. G6U C46U C66A A70U C71U: the “yeast fitness (ln)” value was -0.394. For C27U A43C C46U A69G A70U C71U, the “yeast fitness (ln)” value is -0.317. With G6U C66U A70U, the “yeast fitness (ln)” value was -0.122. For G6U C66U A70G the value was -0.383; for G6U C27U C66A A70G, -0.0711. G6U C27U C66A A70U: the “yeast fitness (ln)” value was -0.17.

Consider G6U C27U C46U A69G A70G C71U, for which the “yeast fitness (ln)” value is -0.342. For A43C C46U A70G the value was -0.00498; for A43C C46U A70U, -0.00645. C27U A43C C66U C71U: the “yeast fitness (ln)” value was -0.269. As for G6U C66A, the “yeast fitness (ln)” value turned out to be 0.000896. As for G6U C66U, the figure is -0.0366; as for A43C C46U A70G C71U, -0.168; as for A43C A70U C71U, -0.0836. On to C27U C66U A69G A70U, for which the “yeast fitness (ln)” value was -0.143. As for C27U C66U A69G A70G, the figure is -0.19; as for G6U C46U C66U A69G C71U, -0.594; as for C27U C46U C66U C71U, -0.376.

On to C27U A43C C66U A69G C71U, for which the “yeast fitness (ln)” value was -0.344.
